Experimental findings from ChEMBL document CHEMBL1255192, “3-alkylthio-1,2,4-triazine dimers with potent antimalarial activity” (Bioorg Med Chem Lett, 2010) are described below.

Data set [1] can be described thus: Solubility of the compound at pH 6.5. In kind it is physicochemical. As to conditions: buffer.
The nature of data set [2]: Distribution coefficient log D of the compound at pH 3. It is filed as physicochemical. As to conditions: octanol/water. Put shortly:
(§1)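 Log D at each pH was estimated by a chromatographic method.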

Data set [3] is described as follows: Solubility of the compound at pH 2. As to conditions: buffer. In kind it is physicochemical.
For another data set, the system named is HEK293. Kind of data set: Cytotoxicity against HEK293 cells. In kind it is cell-based. The conditions noted are these: Homo sapiens. A digest of the protocol: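 HEK 293 cell toxicity assay, with puromycin as the control. Read-out is EC50.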
Data set [4] in a line: Distribution coefficient log D of the compound at pH 7.4. In kind it is physicochemical. The conditions noted are these: octanol/water. A digest of the protocol:
as §1

Data set [5] can be described thus: Intrinsic clearance in human liver microsomes. It is filed as ADME, Microsome. A digest of the protocol: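 Compound was incubated with human liver microsomes. Parent loss and metabolites were followed by LCMS. Concentration versus time was fitted to exponential decay to get the first-order depletion rate constant, which gave in vitro CLint and a predicted hepatic extraction ratio.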

The subject of data set [6] is Plasmodium falciparum. Kind of data set: Antimalarial activity against Plasmodium falciparum 3D7 infected in human erythrocyte. In kind it is functional, organism-based. A digest of the protocol: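 Asexual erythrocytic-stage culture of the P. falciparum 3D7 strain, with chloroquine as the reference control. Read-out is EC50.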
In data set [7] the test system is Plasmodium falciparum. Kind of data set: Antimalarial activity against Plasmodium falciparum Dd2 infected in human erythrocyte. It is filed as functional, organism-based. A digest of the protocol: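 Chloroquine-resistant P. falciparum Dd2 grown at the erythrocytic stage, with chloroquine as the control. EC50 was determined.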
The subject of another data set is L6. Kind of data set: Cytotoxicity against rat L6 cells. In kind it is cell-based.

Converted amounts (≈) assume the structure as drawn.

The term solubility denotes the dissolved amount per volume that the medium holds. As a reminder, the logD is the decadic logarithm of the distribution of all forms, ionised or not, between an organic phase and buffer at a given pH. Higher therefore signals higher lipophilicity. The term EC50 denotes the concentration giving half of the maximal effect. A high value points to weaker potency. One may read the microsomal CLint as the rate of metabolic loss divided by the concentration. A high value points to faster metabolism.

With `CSc1nncc(-c2cnnc(SC)n2)n1`, the solubility was determined as 14.5 µM (≈ 3.66 µg/mL) in [1] and 15.3 µM (≈ 3.86 µg/mL) in data set [3]. The logD in data set [2] and in [4] was 2.4 in each case. Moreover, the EC50 in the data set on HEK293 was determined as 68 µM.

Take `CCSc1nncc(-c2cnnc(SCC)n2)n1`: in the data set on HEK293, it took 84 µM to reach a half-maximal effect (EC50).

In turn, `CCCSc1nncc(-c2cnnc(SCCC)n2)n1` returned an EC50 with HEK293 greater than 115 µM.

Regarding `CSc1nncc(-c2cnnc(OCCN(C)C)n2)n1`, a half-maximal effect in the data set with HEK293 (EC50) was put at 24 µM. In other words, the double-digit micromolar range.

Take `CCc1nncc(-c2cnnc(CC)n2)n1`: the solubility in [1] turned out to be 311 µM (≈ 67.3 µg/mL); in data set [3], 426 µM (≈ 92.1 µg/mL). For the same compound, the microsomal CLint in data set [5] amounted to 11.7 µL/min/mg. Also, the logD in data set [2] and in data set [4] was 1.6 in each case. In addition, in the data set on Plasmodium falciparum [6], a half-maximal effect (EC50) was put at 1.6 µM.

Regarding `COc1nncc(-c2cnnc(OC)n2)n1`, the midpoint of the response with HEK293, the EC50, lay at 36 µM.

The compound `CCCCSc1nncc(-c2cnnc(SCCCC)n2)n1` registered an EC50 with HEK293 greater than 115 µM.

`CN(C)CCSc1nncc(-c2cnnc(SCCN(C)C)n2)n1`: the EC50 with HEK293 was 25 µM; with Plasmodium falciparum [7] it was 0.62 µM; in the data set on Plasmodium falciparum [6], 0.47 µM.

As for `CCN(CC)CCSc1nncc(-c2cnnc(SC)n2)n1`, the EC50 came to 9 µM in the data set on HEK293, 0.012 µM in the data set with Plasmodium falciparum [7] and 0.023 µM with Plasmodium falciparum [6].

Regarding `CCN(CC)CCSc1nncc(-c2cnnc(SCCN(CC)CC)n2)n1`, the EC50 in the data set with HEK293 amounted to 16 µM; in the data set on Plasmodium falciparum [7] it was 0.79 µM; with Plasmodium falciparum [6] it was 0.44 µM.

As to `COc1nncc(-c2cnnc(SC)n2)n1`, the EC50 in the data set with L6 is 33 µM; with HEK293 it was 18 µM.
